# CAL PDZ FP-1 = blocks peptide binding to the human CAL PDZ domain; hit rate 0.92% among 300,000; purified CAL PDZ, TMR-peptide fluorescence polarization, 1 h; Q9HD26; inhibition, % at 24.9 µM;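 active = mean inhibition of at least 30% with at least half of replicates also reaching 30%; inconclusive = no clear call, values can overlap the other calls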
# ERAP1 HTS inh = blocks human ERAP1 aminopeptidase activity | inhibition, % at 10.7 µM | AID 652197 | hit rate 0.15% among 340,000 | Q9NZ08 | recombinant ERAP1, Leu-AMC fluorescence, 60 min;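 active = mean replicate inhibition of at least 30%, or all replicates individually reaching that 30% level; inactive = mean below 30% and not every replicate reaching it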
# S100A4 inh HTS = inhibitors of human S100A4 binding to myosin IIA peptide; S100A4/TAMRA-MyoIIA peptide fluorescence polarization; inhibition, % at 10.7 µM; hit rate 0.14% among 360,000;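 active = mean inhibition of at least 70% across replicates, with every replicate also reaching that level; inconclusive = mean inhibition reaches 70% but some replicates fall short; inactive = mean inhibition below 70%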
# Target sequence (P26447 whole entry, looked up): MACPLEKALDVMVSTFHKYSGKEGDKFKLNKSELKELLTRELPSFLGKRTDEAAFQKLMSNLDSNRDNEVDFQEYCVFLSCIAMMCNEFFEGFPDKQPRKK
#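 Test system: S100A4 monomer protein; Medium: HEPES pH 7.2 with CaCl2, KCl, NaCl, DTT, Triton; Probe or stimulus: TAMRA-labelled myosin IIA heavy-chain peptide probe, 5 nM; Doses: one dose per compound; Times: polarization read 5 min after assay mix addition, stable 5–60 min; Benchmarks: neutral control DMSO, positive control TFP.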
# SIRT5 block = blocks human SIRT5 desuccinylation of peptide. Q9NXA8. Purified SirT5, succinyl-peptide AMC, trypsin-coupled fluorescence. inhibition, % at 15 µM. hit rate 1.1% among 330,000; in the data active = inhibition above about 15%; inconclusive = no clear call, values can overlap the other calls
# Target sequence (Q9NXA8 whole entry, looked up): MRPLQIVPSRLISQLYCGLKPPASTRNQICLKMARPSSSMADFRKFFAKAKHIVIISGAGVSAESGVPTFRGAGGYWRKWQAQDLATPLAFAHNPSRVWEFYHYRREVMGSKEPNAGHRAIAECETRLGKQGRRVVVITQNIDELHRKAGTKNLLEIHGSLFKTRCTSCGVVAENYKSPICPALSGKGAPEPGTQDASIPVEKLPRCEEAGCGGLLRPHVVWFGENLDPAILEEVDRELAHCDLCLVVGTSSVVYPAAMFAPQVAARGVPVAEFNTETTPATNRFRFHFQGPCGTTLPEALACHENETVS
# DENV2 CPE = inhibitors of DENV2 cytopathic effect; DENV2-infected cells, cytopathic effect rescue, plate reader; hit rate 1.7% among 350,000; CPE inhibition, % at 9.99 µM; in the data active = CPE inhibition above about 20%, passing the limit was not always enough; inconclusive = no clear call, values can overlap the other calls; tested in BHK-21 cells
# CAL PDZ FP-2 = inhibitors of human CAL PDZ peptide binding. Q9HD26. purified CAL PDZ, TMR-peptide fluorescence polarization, 1 h. hit rate 0.02% among 330,000. AID 504414. inhibition, % at 20 µM;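 active = highest replicate inhibition of at least 40%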
#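 System: purified tagged CAL PDZ domain construct (CerCALP). Schedule: 1 h incubation at room temperature before polarization reading. Medium: 25 mM sodium phosphate pH 7.4, 150 mM NaCl, TCEP, IgG, Thesit. Read-out: percent inhibition from loss of millipolarization. Measured by: FP readout, S and P plane fluorescence. Probe or stimulus: fluorescent TMR peptide probe.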
# A number is an active result; i = inactive; ? = inconclusive; nt = not tested or not shown. In the library only some 2.9% were active in any assay of this set; here they are far more common.
SMILES,CAL PDZ FP-1,ERAP1 HTS inh,S100A4 inh HTS,SIRT5 block,DENV2 CPE,CAL PDZ FP-2
COC(=O)c1cc(S(=O)(=O)N2CCN(c3ccccc3F)CC2)c[nH]1,i,i,i,i,i,i
Cc1ccc(CN(C)CCc2ccccn2)cc1,nt,nt,nt,nt,nt,i
Cc1ccc(S(=O)(=O)N(C)CCCC(=O)NC(C)(C)CO)cc1,i,i,i,27,i,i
CN(Cc1cnccn1)Cc1nc(Cc2cccc(F)c2)no1,i,i,i,i,i,i
CC(C)OC(=O)N(C)C[C@@H]1OCc2cn(nn2)CCCC(=O)N([C@@H](C)CO)C[C@@H]1C,nt,i,i,16,i,nt
O=C(c1ccc(F)cc1)N1CC(=O)N2[C@H](CO)[C@@H](c3ccc(C#CCC4CCCC4)cc3)[C@H]2C1,nt,i,i,i,i,nt
CC1=Nc2cc(C(=O)NCC3CCCO3)ccc2Sc2ccc(Br)cc21 (centres undefined),i,i,i,i,i,i
C[C@H](CO)N1C[C@H](C)[C@@H](CN(C)S(=O)(=O)c2ccccc2)Oc2cc(Br)ccc2S1(=O)=O,nt,i,i,i,i,nt
COCC#Cc1ccc([C@H]2[C@@H](CO)N3CCCCN(S(=O)(=O)c4ccc(OC)cc4)C[C@@H]23)cc1,nt,i,i,i,i,nt
Cc1ccc(S(=O)(=O)N2CCCCC2)cc1NC(=O)C1CC1,i,i,i,i,i,i
COc1ccc(NC(=O)N(C)C[C@@H]2Oc3ncc(C#CC(C)C)cc3C(=O)N([C@@H](C)CO)C[C@H]2C)cc1,nt,i,i,i,i,nt
COc1ccc(OC)c(NC(=O)CSc2ccccc2)c1,54.4,nt,nt,nt,nt,nt
O=S1(=O)OCCC(c2ccccc2)N1Cc1ccccc1 (centres undefined),i,i,i,nt,i,i
COc1ccc(Cn2c(=O)n(Cc3ccco3)c(=N)c3c4c(sc32)COC(C)(C)C4)cc1,58.7,nt,nt,nt,nt,i
COc1ccc(CN(C)C[C@H]2Oc3c(NC(=O)c4ccc(-c5nccs5)cc4)cccc3C(=O)N([C@@H](C)CO)C[C@@H]2C)cc1,nt,i,i,24,22,nt
Cc1ccccc1-n1cnc2c(sc3nc(N4CCOCC4)c4c(c32)CCCC4)c1=O,i,nt,i,i,42,i
CN(C)CCCNC(=O)C[C@H]1CC[C@H]2[C@@H](COC[C@H](O)CN2S(=O)(=O)c2ccc(F)cc2)O1,nt,i,i,22,i,nt
CCCCNC(=S)N/N=C/C1=CCC2CC1C2(C)C (centres undefined),i,nt,nt,nt,nt,i
COc1ccc(S(=O)(=O)N(C)C[C@H]2OCCCC[C@H](C)Oc3ccc(NC(=O)Nc4ccc(F)cc4)cc3C(=O)N([C@H](C)CO)C[C@@H]2C)cc1,nt,i,i,17,i,nt
C[C@@H]1CN([C@H](C)CO)C(=O)Cc2cc(NC(=O)NC3CCCCC3)ccc2O[C@H]1CN(C)CC1CCCCC1,nt,i,i,i,25,nt
CC(C)c1ccc(OC(=O)c2cccc(S(=O)(=O)N3CCN(C)CC3)c2)cc1,i,106,i,i,i,i
CC(=O)Nc1sc(NC(=O)c2ccc(C)cc2)nc1-c1cccs1,73,nt,nt,nt,nt,nt
C[C@H](CO)N1C[C@H](C)[C@H](CN(C)S(=O)(=O)c2cccc(F)c2)Oc2ncc(C#CC3CCCCC3)cc2C1=O,nt,i,i,21,i,nt
C[C@@H]1CN([C@@H](C)CO)C(=O)c2cc(N(C)C)ccc2O[C@@H](C)CCCCO[C@H]1CN(C)C(=O)CCC(F)(F)F,nt,i,i,i,?,nt
CNC(=O)CSc1nnc(-c2ccco2)n1-c1cccc(C)c1,i,i,i,i,i,i
SMILES,CAL PDZ FP-1,ERAP1 HTS inh,S100A4 inh HTS,SIRT5 block,DENV2 CPE,CAL PDZ FP-2
CO[C@H]1CN(C)C(=O)c2cc(NS(=O)(=O)c3ccc(-c4ccccc4)cc3)ccc2OC[C@H](C)NC[C@@H]1C,nt,i,i,i,23,nt
O=C(NNC(=O)c1ccccc1-n1cccc1)c1ccccc1,nt,nt,nt,nt,nt,i
CC(C)c1ccc(S(=O)(=O)N2CCN(C(=O)c3cccc(F)c3)CC2)cc1,46,nt,nt,nt,nt,i
CCCCn1c(N)c(N(CCOC)C(=O)c2cc(-c3ccco3)nc3ccccc23)c(=O)[nH]c1=O,i,i,i,i,i,i
C[C@@H]1CN([C@@H](C)CO)C(=O)c2cc(NC(=O)Nc3ccc(F)cc3)ccc2O[C@@H](C)CCCCO[C@H]1CN(C)S(=O)(=O)c1ccccc1,nt,i,i,i,124,nt
COc1ccc2c3c(n(C)c2c1)[C@H](CO)N(Cc1ccncc1)CC31CCN(C(=O)Cc2ccncc2)CC1,nt,i,i,nt,77,nt
C[C@@H]1CCCCO[C@@H](CN(C)Cc2ccc(Cl)c(Cl)c2)[C@@H](C)CN([C@@H](C)CO)C(=O)c2cc(NC(=O)NC3CCCCC3)ccc2O1,nt,i,i,16,i,nt
COc1ccccc1C(=O)Nc1ccc2c(c1)OC[C@@H](C)N(C(C)=O)C[C@H](C)[C@@H](OC)CN(C)C2=O,nt,nt,i,i,i,nt
O=C(C[C@@H]1CC[C@@H]2[C@H](COC[C@H](O)CN2Cc2cc(F)ccc2F)O1)N1CCc2ccccc2C1,nt,i,i,i,i,nt
C[C@@H]1CN([C@H](C)CO)C(=O)Cc2cc(NC(=O)Cc3ccccc3)ccc2O[C@@H]1CN(C)Cc1ccc(Cl)c(Cl)c1,nt,i,i,i,88,nt
O=C1NC(Cc2ccccc2)c2nc3ccc(Cl)cc3c(=O)n2-c2cc(Cl)ccc21 (centres undefined),nt,nt,i,nt,i,nt
C[C@H]1CN([C@@H](C)CO)C(=O)c2cccc(NC(=O)C3CCCCC3)c2O[C@@H]1CN(C)C(=O)Nc1ccc2c(c1)OCO2,nt,i,i,i,58,nt
Cc1ccc(S(=O)(=O)N(C)C)cc1NC(=S)N1CCc2ccccc21,49,i,i,i,nt,i
CO[C@H]1CN(C)C(=O)c2cc(NC(=O)c3cnccn3)ccc2OC[C@@H](C)N(C(C)=O)C[C@@H]1C,nt,i,i,nt,i,nt
CC(=O)Nc1ccc(NC(=O)C(C)OC(=O)C2CCC2)cc1 (centres undefined),i,i,i,i,?,i
C/C=C/c1ccc2c(c1)O[C@H](CN(C)Cc1ccc(C(=O)O)cc1)[C@@H](C)CN([C@H](C)CO)S2(=O)=O,nt,i,i,i,i,nt
C=CCNC(=O)[C@@H]1[C@H]2C(=O)O[C@H](c3ccccc3)[C@H](c3ccccc3)N2[C@H](c2ccc(O)cc2)[C@@]12C(=O)Nc1ccc(C#CCC(C(=O)OC)C(=O)OC)cc12,nt,i,i,i,32,nt
O=C(CNc1ccc(Br)cc1)c1ccc(O)cc1,i,i,i,17,i,nt
COc1ccc(S(=O)(=O)N(C)C[C@H]2OCCCC[C@H](C)Oc3ccc(NC(=O)NC(C)C)cc3C(=O)N([C@H](C)CO)C[C@H]2C)cc1,nt,i,i,i,i,nt
N#C/C(=C(/O)c1ccccc1F)c1nc2cc(C(F)(F)F)ccc2s1,i,i,i,i,i,i
CCN(CC)S(=O)(=O)c1ccc(C(=O)N2CCc3ccccc32)cc1,i,i,i,16,i,i
CC(=O)Nc1ccc(C(=O)CN2C(=O)NC3(CCOc4ccccc43)C2=O)c(F)c1 (centres undefined),40,i,i,i,?,i
C[C@@H]1CN([C@@H](C)CO)C(=O)Cc2cc(NS(=O)(=O)c3ccccc3)ccc2O[C@H]1CN(C)Cc1ccc(Cl)c(Cl)c1,nt,i,i,20,i,nt
O=C(C[C@@H]1CC[C@@H](NC(=O)c2ccc3c(c2)OCO3)[C@@H](CO)O1)NC1Cc2ccccc2C1,nt,i,i,i,i,nt

# Compound activity (PubChem BioAssay)
